Compound activity from PubChem.
FGF22 binding: FGF22 (human) thermal shift binding. recombinant FGF22 thermal shift, SYPRO orange fluorescence; percent of sucrose octasulfate shift, DMSO zero. activity (Tm shift, normalised), % at 9.99 µM. AID 651658. 1.5% of 340,000 active;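 active = mean Tm shift, scaled 0 neutral to 100 positive control, at about 1.3% or above, every replicate too, limit read from the data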
Target sequence (Q9HCT0 whole entry, looked up): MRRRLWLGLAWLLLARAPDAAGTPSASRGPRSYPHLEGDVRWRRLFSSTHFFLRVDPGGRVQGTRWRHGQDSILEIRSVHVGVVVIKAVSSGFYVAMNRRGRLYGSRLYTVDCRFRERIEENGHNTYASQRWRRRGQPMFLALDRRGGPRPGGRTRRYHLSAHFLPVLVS
ERAP1 HTS inh: ERAP1 (human) enzyme inhibition; Q9NZ08; recombinant ERAP1, Leu-AMC fluorescence, 60 min; inhibition, % at 10.7 µM; 0.15% of 340,000 active;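 active = mean replicate inhibition of at least 30%, or all replicates individually reaching that 30% level; inactive = mean below 30% and not every replicate reaching it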;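 also: 0% = neutral control wells and 100% = L-leucinethiol positive control wells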
E-sel inducer: induces E-selectin expression in human endothelial cells. P16581. AID 686992. activation, % at 7.58 µM. 0.37% of 260,000 active. HUVEC E-selectin immunofluorescence imaging; normalized: neutral wells 0, TNF-alpha wells 100;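 active = mean E-selectin-positive cell signal at least 10% of the positive control, reached in at least 60% of replicates, without over 20% cell loss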
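Assay system: HUVEC, human umbilical vein endothelial cells / Amount: 3,000 HUVEC/well / Controls: TNF-alpha positive control, DMSO neutral control / Compound dosing: single concentration / Medium: EGM-2 over gelatin coat / Evaluation: percent E-selectin-positive cells / Signal: immunofluorescence imaging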
DENV2 CPE rescue: protects cells from dengue virus 2 cytopathic effect. DENV2-infected cells, cytopathic effect rescue, plate reader. CPE inhibition, % at 9.99 µM. 1.7% of 350,000 active. AID 651640; in the data active = CPE inhibition above about 20%, passing the limit was not always enough; tested in BHK-21 cells;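 also: 0% = median of neutral control wells and 100% = median of positive control wells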
CFTR F508del cor: correctors of CFTR F508del function in bronchial epithelial cells; AID 720511; 0.36% of 350,000 active; activity (quench increase), % at 7.58 µM; CFBE cells, YFP halide quenching; stimulated with forskolin plus potentiator P3; % fluorescence drop versus neutral controls;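 active = mean added fluorescence quench of at least 8% versus neutral control, with both replicates also reaching 8%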;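 also: cells transiently co-express mutant CFTR-F508del with the halide-sensitive YFP; corrector assay measuring rescue of mutant channel to the surface after 24 h compound exposure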
Active calls of the source: *; ? = inconclusive; . = no result shown. Shown are actives, neighbours in structure and some others; about 3.7% of the full set was active somewhere.

SMILES	FGF22 binding	ERAP1 HTS inh	E-sel inducer	DENV2 CPE rescue	CFTR F508del cor
COCCNC(=O)C[C@H]1C[C@@H]2c3cc(NC(=O)c4cccnc4)ccc3O[C@@H]2[C@@H](CO)O1	0	1	0	-5	1
CC(C)CC1C(=O)N(Cc2cn(Cc3ccco3)nn2)CCS(=O)(=O)N1Cc1ccc(-c2cccc(CO)c2)cc1 (stereo not drawn)	0	-1	0	14	-6
Cc1c(C#N)c(O)n(CCO)c(=O)c1N=Nc1ccc(S(N)(=O)=O)cc1	0	2	0	45*	1
COc1ccc(COCC23N=C4SCc5ccccc5C(=O)N4[C@H](c4ccccc4O2)[C@H]3CO[Si](C)(C)C(C)(C)C)cc1	0	4	.	28*	1
Cc1ccc2nc3n(c(=O)c2c1)-c1ccc(Cl)cc1C(=O)NC3CC(C)C (stereo not drawn)	0	-3	0	77*	0
COc1cccc(-c2ccc([C@H]3[C@@H](CO)N4CCCCN(Cc5cncnc5)C[C@H]34)cc2)c1	0	0	0	38*	3
COc1ccc(S(=O)(=O)N(C)C[C@@H]2OCCCC[C@H](C)Oc3ccc(N(C)C)cc3C(=O)N([C@H](C)CO)C[C@@H]2C)cc1	-1	-3	0	12	3
O=S(=O)(NC1CCN(Cc2ccc(OCCO)cc2)CC1)c1cc(Cl)ccc1Cl	0	-3	.	16	-1
COCC(=O)N1C[C@@H](C)[C@@H](OC)CN(C)C(=O)c2cc(NC(=O)C3CCC3)ccc2OC[C@@H]1C	.	.	0	.	0
COc1ccc(CN(C)C[C@H]2OCCCC[C@@H](C)Oc3ccc(NC(=O)CCC(F)(F)F)cc3C(=O)N([C@@H](C)CO)C[C@H]2C)cc1	0	4	0	2	3
Nc1nc(SCC(=O)NCCO)nc2sc3c(c12)CCCC3	43*	-4	0	-5	-1
CCCNC(=O)N(C)C[C@@H]1Oc2cc(-c3ccccc3F)ccc2S(=O)(=O)N([C@@H](C)CO)C[C@H]1C	0	0	0	-1	-2
O=C(Nc1ccccc1N1CCCC1)C1=COCCO1	0	-2	.	-2	1
O=C(CNC(=O)c1ccccc1Br)N/N=C/c1ccccc1O	43*	1	.	6	-1
O=C(c1ccc(C(F)(F)F)cc1)C1CCCN(C(=O)CCN2CCCO2)C1 (stereo not drawn)	44*	-1	.	9	0
C[C@@H]1CN([C@@H](C)CO)S(=O)(=O)c2ccc(-c3ccc(F)cc3)cc2O[C@@H]1CN(C)C(=O)Nc1ccc(F)cc1	.	.	0	.	0
O=S(=O)(CS(=O)(=O)Oc1ccccc1)Oc1ccccc1	0	2	0	23*	-1
Clc1ccc(CSc2nnc(-c3ccncc3)s2)cc1	0	-2	0	-2	-1
O=C1O[C@@H](Cc2ccccc2)[C@H]2[C@@H]3C=CCCC=C3CN2C12CCCC2	1	2	.	33*	-3
CC(C)N(Cc1nccn1C)C(=O)c1cc(COc2ccc3ncccc3c2)on1	0	-2	0	5	2
Cc1noc(C)c1NC(=O)Nc1ccc2c(c1)C(=O)N([C@@H](C)CO)C[C@H](C)[C@@H](CN(C)Cc1ccc(Cl)c(Cl)c1)OCCCC[C@H](C)O2	0	-3	0	27*	1
C[C@H]1CN([C@@H](C)CO)C(=O)Cc2cc(NC(=O)Cc3ccccc3)ccc2O[C@@H]1CN(C)S(C)(=O)=O	0	-1	-13	3	-3
Cc1ccc(C(NC(=O)N2CCOCC2)C(Cl)(Cl)Cl)cc1F (stereo not drawn)	0	3	0	.	0
CNC[C@@H]1Oc2c(NC(=O)C3CCOCC3)cccc2C(=O)N([C@H](C)CO)C[C@H]1C	0	1	0	-5	-2
COc1ccc(S(=O)(=O)N2CCCCCC2)cc1C(=O)N(C)Cc1ccc(C(C)(C)C)cc1	0	-1	2	59*	-3
COc1cc(OC)cc(-c2cc3ccc(OC)cc3cn2)c1	0	3	.	?	10*
Cc1ccc(N(C)c2nc(N)nc(N)c2N=O)cc1	0	9	0	1	9.9*
C[C@@H]1CN([C@@H](C)CO)C(=O)c2cccc(NS(=O)(=O)c3cn(C)cn3)c2O[C@H]1CN(C)Cc1ccncc1	0	-1	53*	0	2
